Experimental findings from ChEMBL document CHEMBL1128182, “Synthesis of substituted 1-norbornylamines with antiviral activity” (J Med Chem, 1995) are described below.

Values after ≈ are worked out from the molar mass of the structure shown.

A short description of data set [1]: Minimum toxic concentration against influenza A virus, in MDCK cells from dog kidney. Conditions: read-out: MTC50. It counts as ADME, cell-based, Canis lupus familiaris. The method in brief: (§1)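 MDCK dog kidney cells infected with influenza A. MIC50 is the lowest concentration giving a 50% drop in virus yield. MTC50 is the lowest concentration toxic to 50% of cells. Selectivity index is MTC50 divided by MIC50, in µg/mL terms. Amantadine hydrochloride served as the reference.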

Another data set has as its system MDCK. Description: Minimum inhibitory concentration against influenza A virus, in MDCK cells from dog kidney. To be noted: Canis lupus familiaris. Type of data set: functional. The method in brief: as §1
Data set [2] in a line: Minimum toxic concentration against African swine fever virus, in vero monkey kidney cells. Conditions: chlorocebus sabaeus, read-out: MTC50. It counts as ADME, cell-based.
The nature of data set [3]: Minimum toxic concentration against herpes simplex virus 2, in vero monkey kidney cells. Type of data set: ADME, cell-based. To be noted: chlorocebus sabaeus, read-out: MTC50.
Data set [4] has as its system Vero. Description: Minimum inhibitory concentration against African swine fever virus, in vero monkey kidney cells. It counts as functional. To be noted: Chlorocebus sabaeus.
In data set [5] the test system is Vero. Kind of data set: Minimum inhibitory concentration against herpes simplex virus 2, in vero monkey kidney cells. It counts as functional. Conditions: Chlorocebus sabaeus.
Data set [6] is described as follows: […] against African Swine Fever Virus. It counts as functional.
Data set [7] is described as follows: Ratio of MIC50 to MTC50 against HSV-2. It counts as functional.

As for `Cl.NC12CC3CC(CC(C3)C1)C2` [AMANTADINE HYDROCHLORIDE], the MCC in data set [1] was determined as 300 µg/mL. This compound also came in with an MIC50 against MDCK of 0.5 µg/mL.
For the compound `C=C1C2(NCC)CCC(C2)C1(C)C` (stereo not drawn), the results for the MCC in data set [1], in data set [2] and in data set [3] were 200 µg/mL, 300 µg/mL and 300 µg/mL, respectively. The MIC50 was found to be 5 µg/mL (≈ 27.9 µM) with MDCK, 100 µg/mL (≈ 558 µM) against Vero [4] and 300 µg/mL (≈ 1670 µM) in the data set on Vero [5]. Also, the figures for the Selectivity index in data set [6] and in data set [7] were 3 and 1, respectively.
On to `CC1C2CCC(N)(C2)C1(C)C` (stereo not drawn), for which the values for the MCC in data set [1], in data set [2] and in data set [3] were 50 µg/mL, 200 µg/mL and 200 µg/mL, respectively. Moreover, the figures for the MIC50 with MDCK, in the data set with Vero [4] and against Vero [5] were 5 µg/mL (≈ 32.6 µM), 25 µg/mL (≈ 163 µM) and 25 µg/mL (≈ 163 µM), respectively. Also, the Selectivity index in data set [6] and in data set [7] was 8 in each case.
Turning to `CC1C2(N)CCC(C2)C1(C)C` (stereo not drawn), the MCC in data set [2] and in data set [3] was 300 µg/mL in each case. Moreover, the values for the MIC50 in the data set with Vero [4] and with Vero [5] were 30 µg/mL (≈ 196 µM) and 50 µg/mL (≈ 326 µM), respectively. Further, the Selectivity index in data set [6] came out at 10; in data set [7] it was 6.
In the case of `CCNC12CCC(C1)C(C)(C)C2C` (stereo not drawn), the MCC worked out at 100 µg/mL in data set [1], 300 µg/mL in data set [2] and 300 µg/mL in data set [3]. For the same compound, the MIC50 against MDCK worked out at 0.1 µg/mL (≈ 0.552 µM); with Vero [4], 30 µg/mL (≈ 165 µM); in the data set on Vero [5], 75 µg/mL (≈ 414 µM). The Selectivity index in data set [6] came out at 10; in data set [7], 4.
On to `C=C1C2CCC(NCC)(C2)C1(C)C` (stereo not drawn), for which the MCC amounted to 100 µg/mL in data set [1], 400 µg/mL in data set [2] and 400 µg/mL in data set [3]. Also, the MIC50 amounted to 0.1 µg/mL (≈ 0.558 µM) with MDCK, 30 µg/mL (≈ 167 µM) against Vero [4] and 100 µg/mL (≈ 558 µM) in the data set on Vero [5]. The Selectivity index in data set [6] came to 13; in data set [7] it was 4.
With `CCNC12CCC(C1)C(C)C2(C)C` (stereo not drawn), the MCC was found to be 100 µg/mL in data set [1], 300 µg/mL in data set [2] and 300 µg/mL in data set [3]. Further, the MIC50 against MDCK is < 10 µg/mL; against Vero [4], 25 µg/mL (≈ 138 µM); with Vero [5], 25 µg/mL (≈ 138 µM). The Selectivity index in data set [6] and in data set [7] was 12 throughout.
